The source made the active and inactive calls. The rule behind the calls is not given here.
How the values were obtained:
D(4) dopamine receptor = target: T1, D(4) dopamine receptor (Homo sapiens, UniProt P21917); assay: Displacement of [3H]radioligand from human recombinant dopamine D4.4 receptor expressed in CHO cells by microplate scintillation counting; type: cell-based
T1 sequence (P21917 whole entry): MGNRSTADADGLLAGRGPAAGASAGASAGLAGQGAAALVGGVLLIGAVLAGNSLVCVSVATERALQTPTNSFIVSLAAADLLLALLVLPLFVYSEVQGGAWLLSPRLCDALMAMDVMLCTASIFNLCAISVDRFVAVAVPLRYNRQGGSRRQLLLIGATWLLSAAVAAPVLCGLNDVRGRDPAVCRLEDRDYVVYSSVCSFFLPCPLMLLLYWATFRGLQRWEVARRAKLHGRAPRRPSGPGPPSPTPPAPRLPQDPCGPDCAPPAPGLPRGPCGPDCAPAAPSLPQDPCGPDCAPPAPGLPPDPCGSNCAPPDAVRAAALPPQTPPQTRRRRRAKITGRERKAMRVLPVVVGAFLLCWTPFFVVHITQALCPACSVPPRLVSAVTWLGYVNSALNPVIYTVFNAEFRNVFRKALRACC
How it was run: (§1)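 Human D2L or D3 receptor stably expressed in HEK cells, or D4.4 in CHO cells. Competition binding against [3H]spiperone as the D2-like radioligand. Ki values in nM are means of two or three experiments, each run in triplicate, ± SEM.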

D(1A) dopamine receptor [1] = target: T2, D(1A) dopamine receptor (Homo sapiens, UniProt P21728); assay: Displacement of [3H]SCH23390 from human recombinant dopamine D1 receptor expressed in HEK293 cells by microplate scintillation counting; type: cell-based
How it was run: (§2)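 Human D1 or D5 receptor stably expressed in HEK cells. Ki values in nM are means of two or three experiments, each run in triplicate, ± SEM.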

D(1B) dopamine receptor = D(1B) dopamine receptor (Homo sapiens, UniProt P21918); assay: Displacement of [3H]radioligand from human recombinant dopamine D5 receptor expressed in HEK293 cells by microplate scintillation counting; type: cell-based; how it was run: as §2
D(2) dopamine receptor [2] = target: T3, D(2) dopamine receptor (Homo sapiens, UniProt P14416); assay: Displacement of [3H]spiperone from human recombinant dopamine D2L receptor expressed in HEK293 cells by microplate scintillation counting; type: cell-based; how it was run: as §1
D(2) dopamine receptor [3] = target: T3, D(2) dopamine receptor; assay: Antagonist activity at human dopamine D2L receptor expressed in HEK293 cells assessed as inhibition of quinpirole-induced calcium influx
D(1A) dopamine receptor [4] = target: T2, D(1A) dopamine receptor; assay: Antagonist activity at human dopamine D1 receptor expressed in HEK293 cells assessed as inhibition of SKF-38393-induced calcium influx; type: functional, cell-based
How it was run: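 HEK293 cells stably expressing the human D1 receptor were loaded with a fluorescent dye. Cells were preincubated with rising concentrations of test ligand, then SKF 38393 agonist was injected. Ca2+-induced fluorescence was read on a microplate reader.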

D(3) dopamine receptor = D(3) dopamine receptor (Homo sapiens, UniProt P35462); assay: Displacement of [3H]radioligand from human recombinant dopamine D3 receptor expressed in HEK293 cells by microplate scintillation counting; type: cell-based; how it was run: as §1
[5] = Selectivity for dopamine D5 receptor over dopamine D1 receptor

T2 sequence (P21728 whole entry): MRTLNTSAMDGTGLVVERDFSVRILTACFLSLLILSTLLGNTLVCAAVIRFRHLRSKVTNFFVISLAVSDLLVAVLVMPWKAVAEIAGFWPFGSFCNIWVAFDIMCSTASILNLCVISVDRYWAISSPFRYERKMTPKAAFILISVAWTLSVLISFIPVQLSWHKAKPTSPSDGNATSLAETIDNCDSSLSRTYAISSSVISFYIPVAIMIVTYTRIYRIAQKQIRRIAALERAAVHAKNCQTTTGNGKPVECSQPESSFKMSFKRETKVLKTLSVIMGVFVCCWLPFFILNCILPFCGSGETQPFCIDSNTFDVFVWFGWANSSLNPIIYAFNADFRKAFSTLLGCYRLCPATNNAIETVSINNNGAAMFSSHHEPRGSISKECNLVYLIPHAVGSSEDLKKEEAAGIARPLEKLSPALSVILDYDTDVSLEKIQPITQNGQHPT
T3 sequence (P14416 whole entry): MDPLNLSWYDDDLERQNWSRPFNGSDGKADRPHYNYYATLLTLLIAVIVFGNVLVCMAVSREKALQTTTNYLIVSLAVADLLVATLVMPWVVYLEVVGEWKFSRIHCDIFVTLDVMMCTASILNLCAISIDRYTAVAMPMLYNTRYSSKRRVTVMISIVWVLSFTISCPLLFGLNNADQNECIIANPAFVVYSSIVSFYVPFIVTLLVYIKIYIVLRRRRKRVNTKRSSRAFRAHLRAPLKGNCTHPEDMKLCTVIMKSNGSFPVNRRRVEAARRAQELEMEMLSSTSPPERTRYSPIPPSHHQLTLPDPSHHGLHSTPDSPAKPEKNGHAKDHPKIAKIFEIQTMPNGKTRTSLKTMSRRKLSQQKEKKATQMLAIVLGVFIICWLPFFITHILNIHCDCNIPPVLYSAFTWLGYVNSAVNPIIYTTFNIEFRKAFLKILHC
Sequence of D(1B) dopamine receptor (P21918 whole entry): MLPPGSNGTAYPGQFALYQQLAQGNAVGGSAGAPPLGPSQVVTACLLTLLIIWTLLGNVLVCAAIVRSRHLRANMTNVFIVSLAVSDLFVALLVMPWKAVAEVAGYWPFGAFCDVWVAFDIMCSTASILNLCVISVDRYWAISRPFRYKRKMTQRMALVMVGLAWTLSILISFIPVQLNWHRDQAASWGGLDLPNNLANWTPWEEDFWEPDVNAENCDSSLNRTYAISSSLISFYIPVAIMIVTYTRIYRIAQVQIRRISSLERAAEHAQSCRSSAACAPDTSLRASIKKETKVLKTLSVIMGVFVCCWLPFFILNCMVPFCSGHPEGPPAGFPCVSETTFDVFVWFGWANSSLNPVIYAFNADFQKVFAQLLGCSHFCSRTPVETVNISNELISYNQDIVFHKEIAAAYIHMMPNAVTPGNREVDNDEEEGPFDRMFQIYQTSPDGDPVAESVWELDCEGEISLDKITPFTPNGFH
Sequence of D(3) dopamine receptor (P35462 whole entry): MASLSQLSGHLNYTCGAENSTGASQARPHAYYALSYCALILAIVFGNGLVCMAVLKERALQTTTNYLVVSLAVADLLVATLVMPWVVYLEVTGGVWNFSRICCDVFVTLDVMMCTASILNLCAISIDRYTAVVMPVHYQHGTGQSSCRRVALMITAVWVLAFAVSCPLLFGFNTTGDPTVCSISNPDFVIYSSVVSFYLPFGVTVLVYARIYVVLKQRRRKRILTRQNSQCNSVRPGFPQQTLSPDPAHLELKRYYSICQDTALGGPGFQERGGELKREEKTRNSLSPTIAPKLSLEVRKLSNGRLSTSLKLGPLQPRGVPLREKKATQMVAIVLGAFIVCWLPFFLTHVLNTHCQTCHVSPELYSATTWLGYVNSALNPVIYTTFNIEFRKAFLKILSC

| SMILES | Ki (D(4) dopamine receptor) [µM] | Ki (D(1A) dopamine receptor [1]) [µM] | Ki (D(1B) dopamine receptor) [µM] | Ki (D(2) dopamine receptor [2]) [µM] | Activity (D(2) dopamine receptor [3]) | Activity (D(1A) dopamine receptor [4]) | Ki (D(3) dopamine receptor) [µM] | Selectivity ratio [5] |
| --- | --- | --- | --- | --- | --- | --- | --- | --- |
| c1ccc2c(c1)CCN1CCc3cccc4[nH]cc(c34)C21 (centres undefined) | > 10 | 1.84 | 1.53 | 4.46 | Active | Active | > 10 |  |
| CN1CCc2ccccc2Cc2c([nH]c3ccccc23)CC1 | 0.225 | 0.0285 | 0.0103 | 0.0551 | Active | Active | 0.513 |  |
| CN1CCc2ccccc2Cc2c[nH]c3cccc(c23)CC1 | 0.0391 | 0.0042 | 0.0025 | 0.004 | Active | Active | 0.0429 |  |
| CN1CCc2ccccc2Cc2[nH]c3ccccc3c2CC1 |  |  |  |  | Active | Active |  |  |
| CN1Cc2ccccc2[C@@H]2c3cccc4[nH]cc(c34)C[C@H]21 |  |  |  |  |  |  |  | 10 |
| CN1CCc2ccccc2Cc2c[nH]c3cccc(c23)C1 | > 10 | > 10 | > 10 | > 10 |  |  | > 10 |  |
| c1ccc2c(c1)CCN1CCc3[nH]c4ccccc4c3C21 (centres undefined) | > 10 | 2.1 | > 10 | 1.48 | Active | Active | > 10 |  |
| c1ccc2c(c1)CCN1Cc3cccc4[nH]cc(c34)C21 (centres undefined) | > 10 |  |  |  | Active | Active |  |  |

Source: ChEMBL document CHEMBL1155427, “Dopamine receptor ligands. Part 18: (1) modification of the structural skeleton of indolobenzazecine-type dopamine receptor antagonists” (J Med Chem, 2010)
